Laboratory results taken from ChEMBL document CHEMBL4373711, “Development of 3,5-Dinitrophenyl-Containing 1,2,4-Triazoles and Their Trifluoromethyl Analogues as Highly Efficient Antitubercular Agents Inhibiting Decaprenylphosphoryl-β-d-ribofuranose 2'-Oxidase” (J Med Chem, 2019).
Values after ≈ are worked out from the molar mass of the structure shown. Active and inactive are the calls of the source. No cut-off for these calls is given here.

Experiments:
Staphylococcus aureus [1] = test: Antibacterial activity against Staphylococcus aureus subsp. aureus ATCC 29213 CCM 4223 at highest concentration measured after 24 to 48 hrs by alamar blue dye based broth microdilution assay; type: functional, organism-based
Mycobacterium kansasii [2] = test: Antimycobacterial activity against Mycobacterium kansasii CNCTC My 235/80 after 14 days; type: functional; settings: CNCTC My 235/80, 336 h
In short: (§1)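 Microdilution in Šula's semisynthetic medium; compounds in DMSO at 32–0.03 µM. Inoculum from 1.0 McFarland suspension diluted 10-4. […] Isoniazid and rifampicin as reference drugs.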

Mycobacterium kansasii [3] = test: Antimycobacterial activity against Mycobacterium kansasii CNCTC My 235/80 after 7 days; type: functional; settings: CNCTC My 235/80, 168 h; in short: as §1
Candida albicans = test: Antifungal activity against Candida albicans ATCC 24433 CCM 8320 at highest concentration measured after 24 to 48 hrs by alamar blue dye based broth microdilution assay; type: functional, organism-based
Candida tropicalis = test: Antifungal activity against Candida tropicalis ATCC 750 CCM 8264 at highest concentration measured after 24 to 48 hrs by alamar blue dye based broth microdilution assay; type: functional, organism-based
Serratia marcescens = test: Antibacterial activity against Serratia marcescens at highest concentration measured after 24 to 48 hrs by alamar blue dye based broth microdilution assay; type: functional, organism-based
[4] = system: Staphylococcus epidermidis; test: Antibacterial activity against Staphylococcus epidermidis at highest concentration measured after 24 to 48 hrs by alamar blue dye based broth microdilution assay; type: functional, organism-based
Mycobacterium avium [5] = test: Antimycobacterial activity against Mycobacterium avium CNCTC My 330/88 after 14 days; type: functional; settings: CNCTC My 330/88, 336 h
In short: (§2)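 M. avium was tested by microdilution in Šula's semisynthetic medium, with compounds dissolved in DMSO and serially diluted from 1000 down to 1. Inoculum was a 1.0 McFarland suspension diluted 10-5. Plates were incubated at 37 °C and read at 14 and 21 days. […] Isoniazid and rifampicin served as standards.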

Pichia kudriavzevii = test: Antifungal activity against Candida krusei ATCC 6258 CCM8271 at highest concentration measured after 24 to 48 hrs by alamar blue dye based broth microdilution assay; type: functional, organism-based
Aspergillus fumigatus = test: Antifungal activity against Aspergillus fumigatus ATCC 204305 at highest concentration measured after 24 to 48 hrs by alamar blue dye based broth microdilution assay; type: functional, organism-based
[6] = system: Mycobacterium tuberculosis; test: Antimycobacterial activity against Mycobacterium tuberculosis H37Rv CNCTC My 331/88 after 21 days; type: functional; settings: H37Rv CNCTC My 331/88, 504 h
In short: (§3)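 M. tuberculosis strains (H37Rv and clinical MDR/XDR isolates) tested by microdilution in Šula's semisynthetic medium. Compounds were dissolved in DMSO and tested at 32 to 0.03 µM in twofold steps. Inoculum was a 1.0 McFarland suspension diluted 10-3. Plates were incubated at 37 °C and read at 14 and 21 days.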

Staphylococcus aureus [7] = test: Antibacterial activity against methicillin-resistant Staphylococcus aureus subsp. aureus ATCC 43300 CCM 4750 at highest concentration measured after 24 to 48 hrs by alamar blue dye based broth microdilution assay; type: functional, organism-based
Klebsiella pneumoniae = test: Antibacterial activity against Klebsiella pneumoniae at highest concentration measured after 24 to 48 hrs by alamar blue dye based broth microdilution assay; type: functional, organism-based
Mycobacterium avium [8] = test: Antimycobacterial activity against Mycobacterium avium CNCTC My 330/88 after 21 days; type: functional; settings: CNCTC My 330/88, 504 h; in short: as §2
Mycobacterium kansasii [9] = test: Antimycobacterial activity against Mycobacterium kansasii 6509/96 after 21 days; type: functional; settings: 6509/96, 504 h; in short: as §1
[10] = system: Mycobacterium tuberculosis; test: Antimycobacterial activity against Mycobacterium tuberculosis H37Rv CNCTC My 331/88 after 14 days; type: functional; settings: H37Rv CNCTC My 331/88, 336 h; in short: as §3
Mycobacterium kansasii [11] = test: Antimycobacterial activity against Mycobacterium kansasii CNCTC My 235/80 after 21 days; type: functional; settings: CNCTC My 235/80, 504 h; in short: as §1
Pseudomonas aeruginosa = test: Antibacterial activity against Pseudomonas aeruginosa ATCC 27853 CCM 3955 at highest concentration measured after 24 to 48 hrs by alamar blue dye based broth microdilution assay; type: functional, organism-based
Aspergillus flavus = test: Antifungal activity against Aspergillus flavus CCM 8363 at highest concentration measured after 24 to 48 hrs by alamar blue dye based broth microdilution assay; type: functional, organism-based
Mycobacterium kansasii [12] = test: Antimycobacterial activity against Mycobacterium kansasii 6509/96 after 7 days; type: functional; settings: 6509/96, 168 h; in short: as §1
[13] = system: Trichophyton interdigitale; test: Antifungal activity against Trichophyton interdigitale ATCC 9533 CCM 8377 at highest concentration measured after 72 to 120 hrs by alamar blue dye based broth microdilution assay; type: functional
Mycobacterium kansasii [14] = test: Antimycobacterial activity against Mycobacterium kansasii 6509/96 after 14 days; type: functional; settings: 6509/96, 336 h; in short: as §1
Candida parapsilosis = test: Antifungal activity against Candida parapsilosis ATCC 22019 CCM 8260 at highest concentration measured after 24 to 48 hrs by alamar blue dye based broth microdilution assay; type: functional, organism-based
Lichtheimia corymbifera = test: Antifungal activity against Lichtheimia corymbifera CCM 8077 at highest concentration measured after 24 to 48 hrs by alamar blue dye based broth microdilution assay; type: functional, organism-based
Escherichia coli = test: Antibacterial activity against Escherichia coli ATCC 25922 CCM 3954 at highest concentration measured after 24 to 48 hrs by alamar blue dye based broth microdilution assay; type: functional, organism-based
Enterococcus faecalis = test: Antibacterial activity against Enterococcus faecalis ATCC 29212 CCM 4224 at highest concentration measured after 24 to 48 hrs by alamar blue dye based broth microdilution assay; type: functional, organism-based

Compound	Activity (Staphylococcus aureus [1])	MIC99 (Mycobacterium kansasii [2]) [µM]	MIC99 (Mycobacterium kansasii [3]) [µM]	Activity (Candida albicans)	Activity (Candida tropicalis)	Activity (Serratia marcescens)	Activity [4]	MIC99 (Mycobacterium avium [5]) [µM]	Activity (Pichia kudriavzevii)	Activity (Aspergillus fumigatus)	MIC99 [6] [µM]	Activity (Staphylococcus aureus [7])	Activity (Klebsiella pneumoniae)	MIC99 (Mycobacterium avium [8]) [µM]	MIC99 (Mycobacterium kansasii [9]) [µM]	MIC99 [10] [µM]	MIC99 (Mycobacterium kansasii [11]) [µM]	Activity (Pseudomonas aeruginosa)	Activity (Aspergillus flavus)	MIC99 (Mycobacterium kansasii [12]) [µM]	other results
O=[N+]([O-])c1cc(Cn2c(SCc3ccccc3)nnc2-c2ccccc2)cc([N+](=O)[O-])c1	inactive	8 (≈ 3.58 µg/mL)	4 (≈ 1.79 µg/mL)	inactive	inactive	inactive	inactive	> 1000	inactive	inactive	16 (≈ 7.16 µg/mL)	inactive	inactive	> 1000	16 (≈ 7.16 µg/mL)	8 (≈ 3.58 µg/mL)	16 (≈ 7.16 µg/mL)	inactive	inactive	8 (≈ 3.58 µg/mL)	Activity [13]: inactive; MIC99 (Mycobacterium kansasii [14]): 16 µM (≈ 7.16 µg/mL); Activity (Candida parapsilosis): inactive; Activity (Lichtheimia corymbifera): inactive; Activity (Escherichia coli): inactive; Activity (Enterococcus faecalis): inactive
O=[N+]([O-])c1cc(CSc2nnc(C3CCCCC3)n2Cc2ccccc2)cc([N+](=O)[O-])c1	inactive	4 (≈ 1.81 µg/mL)	4 (≈ 1.81 µg/mL)	inactive	inactive	inactive	inactive	250 (≈ 113 µg/mL)	inactive	inactive	4 (≈ 1.81 µg/mL)	inactive	inactive	250 (≈ 113 µg/mL)	4 (≈ 1.81 µg/mL)	2 (≈ 0.907 µg/mL)	4 (≈ 1.81 µg/mL)	inactive	inactive	4 (≈ 1.81 µg/mL)	Activity [13]: inactive; MIC99 (Mycobacterium kansasii [14]): 4 µM (≈ 1.81 µg/mL); Activity (Candida parapsilosis): inactive; Activity (Lichtheimia corymbifera): inactive; Activity (Escherichia coli): inactive; Activity (Enterococcus faecalis): inactive
CCCCCCc1nnc(SCc2cc([N+](=O)[O-])cc([N+](=O)[O-])c2)n1Cc1ccccc1	inactive	2 (≈ 0.911 µg/mL)	1 (≈ 0.456 µg/mL)	inactive	inactive	inactive	inactive	250 (≈ 114 µg/mL)	inactive	inactive	2 (≈ 0.911 µg/mL)	inactive	inactive	250 (≈ 114 µg/mL)	4 (≈ 1.82 µg/mL)	2 (≈ 0.911 µg/mL)	2 (≈ 0.911 µg/mL)	inactive	inactive	2 (≈ 0.911 µg/mL)	Activity [13]: inactive; MIC99 (Mycobacterium kansasii [14]): 4 µM (≈ 1.82 µg/mL); Activity (Candida parapsilosis): inactive; Activity (Lichtheimia corymbifera): inactive; Activity (Escherichia coli): inactive; Activity (Enterococcus faecalis): inactive
CCCCCCCCCCCCn1c(SCc2cc([N+](=O)[O-])cc([N+](=O)[O-])c2)nnc1-c1ccccc1	inactive	2 (≈ 1.05 µg/mL)	2 (≈ 1.05 µg/mL)	inactive	inactive	inactive	inactive	250 (≈ 131 µg/mL)	inactive	inactive	4 (≈ 2.1 µg/mL)	inactive	inactive	250 (≈ 131 µg/mL)	4 (≈ 2.1 µg/mL)	2 (≈ 1.05 µg/mL)	4 (≈ 2.1 µg/mL)	inactive	inactive	2 (≈ 1.05 µg/mL)	Activity [13]: inactive; MIC99 (Mycobacterium kansasii [14]): 4 µM (≈ 2.1 µg/mL); Activity (Candida parapsilosis): inactive; Activity (Lichtheimia corymbifera): inactive; Activity (Escherichia coli): inactive; Activity (Enterococcus faecalis): inactive
COc1ccc(-c2nnc(SCc3cc([N+](=O)[O-])cc(C(F)(F)F)c3)n2Cc2ccccc2)cc1	inactive	> 32	32 (≈ 16 µg/mL)	inactive	inactive	inactive	inactive	250 (≈ 125 µg/mL)	inactive	inactive	> 32	inactive	inactive	250 (≈ 125 µg/mL)	> 32	32 (≈ 16 µg/mL)	> 32	inactive	inactive	> 32	Activity [13]: inactive; MIC99 (Mycobacterium kansasii [14]): > 32 µM; Activity (Candida parapsilosis): inactive; Activity (Lichtheimia corymbifera): inactive; Activity (Escherichia coli): inactive; Activity (Enterococcus faecalis): inactive
CCCCCCCCCCCCn1c(SCc2ccccc2)nnc1-c1cc([N+](=O)[O-])cc([N+](=O)[O-])c1	inactive	4 (≈ 2.1 µg/mL)	2 (≈ 1.05 µg/mL)	inactive	inactive	inactive	inactive	250 (≈ 131 µg/mL)	inactive	inactive	4 (≈ 2.1 µg/mL)	inactive	inactive	250 (≈ 131 µg/mL)	4 (≈ 2.1 µg/mL)	2 (≈ 1.05 µg/mL)	4 (≈ 2.1 µg/mL)	inactive	inactive	2 (≈ 1.05 µg/mL)	Activity [13]: inactive; MIC99 (Mycobacterium kansasii [14]): 4 µM (≈ 2.1 µg/mL); Activity (Candida parapsilosis): inactive; Activity (Lichtheimia corymbifera): inactive; Activity (Escherichia coli): inactive; Activity (Enterococcus faecalis): inactive
O=[N+]([O-])c1cc(CSc2nnc(-c3ccccc3)n2Cc2ccc(Cl)cc2Cl)cc([N+](=O)[O-])c1	inactive	> 32	> 32	inactive	inactive	inactive	inactive	250 (≈ 129 µg/mL)	inactive	inactive	> 32	inactive	inactive	250 (≈ 129 µg/mL)	> 32	> 32	> 32	inactive	inactive	> 32	Activity [13]: inactive; MIC99 (Mycobacterium kansasii [14]): > 32 µM; Activity (Candida parapsilosis): inactive; Activity (Lichtheimia corymbifera): inactive; Activity (Escherichia coli): inactive; Activity (Enterococcus faecalis): inactive
COc1ccc(-c2nnc(SCc3cc([N+](=O)[O-])cc([N+](=O)[O-])c3)n2Cc2ccccc2)cc1	inactive	8 (≈ 3.82 µg/mL)	4 (≈ 1.91 µg/mL)	inactive	inactive	inactive	inactive	250 (≈ 119 µg/mL)	inactive	inactive	4 (≈ 1.91 µg/mL)	inactive	inactive	250 (≈ 119 µg/mL)	8 (≈ 3.82 µg/mL)	4 (≈ 1.91 µg/mL)	8 (≈ 3.82 µg/mL)	inactive	inactive	8 (≈ 3.82 µg/mL)	Activity [13]: inactive; MIC99 (Mycobacterium kansasii [14]): 8 µM (≈ 3.82 µg/mL); Activity (Candida parapsilosis): inactive; Activity (Lichtheimia corymbifera): inactive; Activity (Escherichia coli): inactive; Activity (Enterococcus faecalis): inactive
